Key:
[1] = biological target: T1, Oxysterols receptor LXR-alpha (Homo sapiens, UniProt Q13133); assay: Binding affinity to human LXRalpha
T1 sequence (Q13133 whole entry): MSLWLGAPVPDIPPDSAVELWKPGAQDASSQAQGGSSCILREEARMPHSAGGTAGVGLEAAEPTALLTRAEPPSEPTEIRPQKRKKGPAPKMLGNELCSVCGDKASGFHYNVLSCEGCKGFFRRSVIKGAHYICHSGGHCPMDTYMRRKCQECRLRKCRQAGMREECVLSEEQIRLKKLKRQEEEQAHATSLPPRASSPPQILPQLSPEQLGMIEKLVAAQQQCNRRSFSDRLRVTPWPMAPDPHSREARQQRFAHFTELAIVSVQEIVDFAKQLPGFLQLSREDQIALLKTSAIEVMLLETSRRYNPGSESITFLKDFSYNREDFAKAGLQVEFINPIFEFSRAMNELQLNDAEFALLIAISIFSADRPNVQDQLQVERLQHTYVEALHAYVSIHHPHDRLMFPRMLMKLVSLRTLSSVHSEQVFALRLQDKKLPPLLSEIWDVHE

[2] = biological target: T2, Oxysterols receptor LXR-beta (Homo sapiens, UniProt P55055); assay: Binding to human LXRbeta
T2 sequence (P55055 whole entry): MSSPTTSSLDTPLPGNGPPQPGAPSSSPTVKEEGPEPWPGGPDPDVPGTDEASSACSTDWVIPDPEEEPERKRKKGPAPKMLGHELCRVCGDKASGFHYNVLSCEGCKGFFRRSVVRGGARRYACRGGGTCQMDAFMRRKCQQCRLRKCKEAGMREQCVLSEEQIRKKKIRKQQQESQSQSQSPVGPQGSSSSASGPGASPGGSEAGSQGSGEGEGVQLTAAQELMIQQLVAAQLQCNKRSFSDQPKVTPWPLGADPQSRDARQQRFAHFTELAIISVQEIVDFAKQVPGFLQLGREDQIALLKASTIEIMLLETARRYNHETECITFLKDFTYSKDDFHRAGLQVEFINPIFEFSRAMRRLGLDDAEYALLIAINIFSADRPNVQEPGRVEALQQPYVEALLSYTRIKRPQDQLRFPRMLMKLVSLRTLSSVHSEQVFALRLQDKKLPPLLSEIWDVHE

[3] = biological target: T1, Oxysterols receptor LXR-alpha; assay: Agonist activity at human LXRalpha coexpressed in African green monkey CV1 cells by Gal4 responsive reporter gene assay; format: cell-based, CV-1
[4] = biological target: T2, Oxysterols receptor LXR-beta; assay: Agonist activity at human LXRbeta coexpressed in African green monkey CV1 cells by Gal4 responsive reporter gene assay; format: cell-based, CV-1
[5] = Half life in human liver microsomes; format: ADME
[6] = Half life in rat liver microsomes; format: ADME
[7] = biological target: T2, Oxysterols receptor LXR-beta; assay: Agonist activity at human LXRbeta by Gal4 assay
Summary of the method: (§1)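 Cells were co-transfected with pG5-luc reporter and a Gal4 fusion of the ligand-binding domain (pGal4-LXRα LBD for α, pGal4-LXRβ LBD for β). Twenty hours after transfection, cells were treated with compound for 16 h. Agonist activity was read as luciferase signal and EC50 derived. Values are the average of at least two independent determinations.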

[8] = biological target: T1, Oxysterols receptor LXR-alpha; assay: Agonist activity at human LXRalpha by Gal4 assay; summary of the method: as §1
[9] = Half life in mouse liver microsomes; format: ADME
[10] = biological target: T3, Mineralocorticoid receptor (Homo sapiens, UniProt P08235); assay: Inhibition of Mineralocorticoid receptor (unknown origin)
T3 sequence (P08235 whole entry): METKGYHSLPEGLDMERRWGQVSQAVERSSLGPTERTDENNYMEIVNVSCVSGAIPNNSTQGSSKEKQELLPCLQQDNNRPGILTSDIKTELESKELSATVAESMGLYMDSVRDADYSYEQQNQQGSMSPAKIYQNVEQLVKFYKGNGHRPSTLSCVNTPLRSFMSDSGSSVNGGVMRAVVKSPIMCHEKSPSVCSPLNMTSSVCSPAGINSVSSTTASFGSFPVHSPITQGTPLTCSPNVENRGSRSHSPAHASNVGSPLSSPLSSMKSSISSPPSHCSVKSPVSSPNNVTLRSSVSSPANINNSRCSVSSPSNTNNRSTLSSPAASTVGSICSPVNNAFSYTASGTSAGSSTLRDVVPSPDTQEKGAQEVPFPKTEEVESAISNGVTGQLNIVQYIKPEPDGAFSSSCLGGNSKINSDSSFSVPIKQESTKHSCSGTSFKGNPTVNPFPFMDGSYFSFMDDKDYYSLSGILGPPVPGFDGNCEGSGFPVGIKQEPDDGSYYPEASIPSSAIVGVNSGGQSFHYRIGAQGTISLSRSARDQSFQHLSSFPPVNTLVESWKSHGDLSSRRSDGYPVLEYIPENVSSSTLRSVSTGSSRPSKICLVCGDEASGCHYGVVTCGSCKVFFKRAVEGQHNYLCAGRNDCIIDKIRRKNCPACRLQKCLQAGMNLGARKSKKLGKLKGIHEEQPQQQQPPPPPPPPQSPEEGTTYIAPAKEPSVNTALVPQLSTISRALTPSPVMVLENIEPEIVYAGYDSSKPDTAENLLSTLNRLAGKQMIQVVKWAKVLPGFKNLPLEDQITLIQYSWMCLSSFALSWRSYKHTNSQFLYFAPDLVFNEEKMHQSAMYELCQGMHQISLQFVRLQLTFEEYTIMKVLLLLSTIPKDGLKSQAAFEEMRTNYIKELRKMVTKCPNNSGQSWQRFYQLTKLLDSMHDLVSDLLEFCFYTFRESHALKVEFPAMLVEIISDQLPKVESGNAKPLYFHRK

Retinoid X receptor = biological target: T4, Retinoid X receptor (Homo sapiens, UniProt P28702+P48443+P19793); assay: Inhibition of RXR (unknown origin); format: protein assay
T4 sequence (P28702 whole entry): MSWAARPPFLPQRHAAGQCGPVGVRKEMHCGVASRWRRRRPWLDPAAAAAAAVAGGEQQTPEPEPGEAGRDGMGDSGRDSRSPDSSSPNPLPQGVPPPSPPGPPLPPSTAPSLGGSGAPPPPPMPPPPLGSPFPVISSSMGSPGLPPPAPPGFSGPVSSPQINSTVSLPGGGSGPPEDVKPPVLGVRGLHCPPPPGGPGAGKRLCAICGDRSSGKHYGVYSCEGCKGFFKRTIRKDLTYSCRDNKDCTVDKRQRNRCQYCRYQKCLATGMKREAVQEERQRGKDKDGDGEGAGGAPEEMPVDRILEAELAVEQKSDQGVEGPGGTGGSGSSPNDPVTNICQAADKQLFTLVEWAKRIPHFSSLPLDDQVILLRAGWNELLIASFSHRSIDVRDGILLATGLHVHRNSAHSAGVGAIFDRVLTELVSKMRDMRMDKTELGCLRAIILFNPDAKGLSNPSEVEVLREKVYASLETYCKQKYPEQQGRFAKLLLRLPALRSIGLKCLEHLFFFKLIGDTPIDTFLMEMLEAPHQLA
T4 sequence (P48443 whole entry): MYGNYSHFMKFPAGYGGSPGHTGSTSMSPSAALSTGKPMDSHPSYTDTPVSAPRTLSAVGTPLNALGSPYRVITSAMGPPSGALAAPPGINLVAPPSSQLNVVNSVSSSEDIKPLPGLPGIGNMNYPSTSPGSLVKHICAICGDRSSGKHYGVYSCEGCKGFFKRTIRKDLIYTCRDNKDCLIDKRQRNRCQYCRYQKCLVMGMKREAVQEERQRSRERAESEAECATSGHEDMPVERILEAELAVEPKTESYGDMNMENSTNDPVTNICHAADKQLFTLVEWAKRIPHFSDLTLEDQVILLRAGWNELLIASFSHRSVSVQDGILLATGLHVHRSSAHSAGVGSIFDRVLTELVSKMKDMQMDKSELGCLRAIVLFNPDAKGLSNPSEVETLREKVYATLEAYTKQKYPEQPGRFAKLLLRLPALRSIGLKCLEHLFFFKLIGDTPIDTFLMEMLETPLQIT
T4 sequence (P19793 whole entry): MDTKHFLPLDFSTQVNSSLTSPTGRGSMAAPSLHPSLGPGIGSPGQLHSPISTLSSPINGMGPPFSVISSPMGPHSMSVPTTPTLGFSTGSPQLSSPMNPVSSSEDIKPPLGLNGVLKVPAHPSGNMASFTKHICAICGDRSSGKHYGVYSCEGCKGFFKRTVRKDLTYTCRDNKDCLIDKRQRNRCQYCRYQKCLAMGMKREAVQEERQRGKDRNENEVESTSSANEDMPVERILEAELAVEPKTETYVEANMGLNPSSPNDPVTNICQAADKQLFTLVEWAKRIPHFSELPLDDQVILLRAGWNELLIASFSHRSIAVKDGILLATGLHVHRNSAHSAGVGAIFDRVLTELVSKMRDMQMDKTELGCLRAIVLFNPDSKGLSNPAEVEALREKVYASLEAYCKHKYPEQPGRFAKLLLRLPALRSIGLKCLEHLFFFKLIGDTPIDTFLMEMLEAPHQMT

[11] = biological target: T5, Nuclear receptor ROR-alpha (Homo sapiens, UniProt P35398); assay: Inhibition of RORalpha receptor (unknown origin)
T5 sequence (P35398 whole entry): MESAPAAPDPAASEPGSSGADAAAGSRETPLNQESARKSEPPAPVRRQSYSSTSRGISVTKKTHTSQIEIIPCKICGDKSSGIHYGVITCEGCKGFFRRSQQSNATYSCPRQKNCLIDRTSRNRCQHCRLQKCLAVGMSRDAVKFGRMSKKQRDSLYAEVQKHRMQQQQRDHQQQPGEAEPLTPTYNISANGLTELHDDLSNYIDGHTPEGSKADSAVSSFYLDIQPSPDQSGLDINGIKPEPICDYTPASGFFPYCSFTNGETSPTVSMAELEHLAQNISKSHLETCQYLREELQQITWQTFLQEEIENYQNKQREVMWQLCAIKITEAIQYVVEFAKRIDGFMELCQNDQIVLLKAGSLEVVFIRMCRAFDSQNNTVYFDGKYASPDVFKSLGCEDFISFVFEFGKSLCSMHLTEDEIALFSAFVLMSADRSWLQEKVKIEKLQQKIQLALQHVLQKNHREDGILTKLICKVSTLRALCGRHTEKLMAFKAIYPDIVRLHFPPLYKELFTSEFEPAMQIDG

[12] = biological target: T6, Nuclear receptor subfamily 1 group I member 2 (Homo sapiens, UniProt O75469); assay: Inhibition of PXR (unknown origin)
T6 sequence (O75469 whole entry): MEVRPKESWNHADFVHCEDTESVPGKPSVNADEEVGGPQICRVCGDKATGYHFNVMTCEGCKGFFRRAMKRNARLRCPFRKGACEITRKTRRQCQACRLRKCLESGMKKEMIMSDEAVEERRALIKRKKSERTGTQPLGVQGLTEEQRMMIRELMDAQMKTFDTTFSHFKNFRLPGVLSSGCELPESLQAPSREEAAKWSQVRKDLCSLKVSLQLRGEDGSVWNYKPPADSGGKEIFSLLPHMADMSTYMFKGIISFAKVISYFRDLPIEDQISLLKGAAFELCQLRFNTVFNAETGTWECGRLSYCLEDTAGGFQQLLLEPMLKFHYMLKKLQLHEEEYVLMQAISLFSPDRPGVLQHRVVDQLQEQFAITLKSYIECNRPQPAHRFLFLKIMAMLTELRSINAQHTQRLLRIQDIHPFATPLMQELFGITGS

[13] = Half life in cynomolgus monkey liver microsomes; format: ADME, Macaca fascicularis
[14] = biological target: T1, Oxysterols receptor LXR-alpha; assay: Agonist activity at human LXRalpha ligand binding domain(167 to 447 residues) transfected in HEK293 cells after 16 hrs by Gal4-luciferase reporter gene assay; format: cell-based
[15] = biological target: T2, Oxysterols receptor LXR-beta; assay: Agonist activity at human LXRbeta ligand binding domain(155 to 460 residues) transfected in HEK293 cells after 16 hrs by Gal4-luciferase reporter gene assay; format: cell-based

half-life [5] | half-life [6] | half-life [9] | Structure (SMILES) | other results
 |  |  | C[C@H](CC[C@@H]1OC1(C)C)[C@H]1CC[C@H]2[C@@H]3CC=C4C[C@@H](O)CC[C@]4(C)[C@H]3CC[C@]12C [24(S),25-EPOXYCHOLESTEROL] | EC50 [1]: > 20000 nM; EC50 [2]: > 20000 nM; EC50 [3]: 117 nM; EC50 [4]: 168 nM
19 min | 42 min |  | CC(C)[C@@H]1CN(c2ccc(F)c(S(C)(=O)=O)c2)CCN1c1ncc(Cl)c(C(F)(F)F)n1 | 
 |  |  | O=C(O)Cc1cccc(OCCCN(Cc2cccc(C(F)(F)F)c2Cl)CC(c2ccccc2)c2ccccc2)c1 | EC50 [7]: 390 nM; EC50 [8]: 1130 nM; EC50 [1]: 22 nM; EC50 [2]: 5 nM
22 min | 36 min | 38 min | CC(C)[C@@H]1CN(c2ccc(F)c(S(C)(=O)=O)c2)CCN1c1ncc(CO)c(C(F)(F)F)n1 | 
43 min | 70 min | 40 min | CC(C)[C@@H]1CN(c2ccc(CO)c(S(C)(=O)=O)c2)CCN1c1ncc(CO)c(C(F)(F)F)n1 | IC50 [10]: > 10000 nM; IC50 (Retinoid X receptor): > 10000 nM; IC50 [11]: > 10000 nM; IC50 [12]: > 10000 nM; half-life [13]: 10 min
 | 5 min | 11 min | CC(C)[C@@H]1CN(c2ccc(F)c(S(C)(=O)=O)c2)CCN1c1nccc(C(F)(F)F)n1 | 
 | 25 min |  | CC(C)[C@H]1CN(c2ccc(CO)c(S(C)(=O)=O)c2)CCN1c1ncc(CO)c(C(F)(F)F)n1 | 
56 min | 51 min | 72 min | CC(C)[C@@H]1CN(c2ccc(F)c(S(C)(=O)=O)c2)CCN1c1ncc(C(C)(C)O)c(C(F)(F)F)n1 | 
 |  |  | FC(F)(F)c1ccc(CN2CCN(c3ccccc3)CC2c2ccccc2)cn1 (stereo unspecified) | EC50 [14]: > 20000 nM; EC50 [15]: > 20000 nM
 | 11 min | 8 min | CC(C)[C@@H]1CN(c2cccc(S(C)(=O)=O)c2)CCN1c1nccc(C(F)(F)F)n1 | 

— ChEMBL document CHEMBL3813625, “Discovery of a Novel, Orally Efficacious Liver X Receptor (LXR) β Agonist” (J Med Chem, 2016)
